Calls of active or inactive are those of the source.
Experiments:
[1] = biological target: T1, Interleukin-1 receptor-associated kinase 4 (Homo sapiens, UniProt Q9NWZ3); test: Inhibition of recombinant human His-tagged full length IRAK4 expressed in baculovirus expression system using Ser/Thr07 peptide as substrate incubated for 1 hr by Z'lyte assay
T1 sequence (Q9NWZ3 whole entry): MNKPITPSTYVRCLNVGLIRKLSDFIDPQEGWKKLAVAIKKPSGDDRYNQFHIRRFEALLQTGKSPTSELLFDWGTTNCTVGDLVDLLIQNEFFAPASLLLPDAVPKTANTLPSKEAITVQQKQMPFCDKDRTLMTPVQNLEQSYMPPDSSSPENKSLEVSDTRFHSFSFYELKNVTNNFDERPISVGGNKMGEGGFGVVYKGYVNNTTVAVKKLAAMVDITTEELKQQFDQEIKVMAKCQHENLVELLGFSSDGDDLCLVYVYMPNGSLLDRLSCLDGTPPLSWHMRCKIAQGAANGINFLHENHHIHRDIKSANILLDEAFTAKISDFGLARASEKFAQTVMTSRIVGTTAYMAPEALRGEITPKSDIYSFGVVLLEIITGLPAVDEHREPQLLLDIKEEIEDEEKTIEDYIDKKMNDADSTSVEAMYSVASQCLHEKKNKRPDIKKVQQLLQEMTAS

OCI-Ly10 = test: Cytotoxicity against human OCILY10 cells harboring MYD88 L265P mutant assessed as reduction in cell viability incubated for 72 hrs by CCK-8 assay; assay type: functional, cell-based; conditions: OCI-Ly10, 72 h
Ramos = test: Cytotoxicity against human Ramos cells harboring MYD88 assessed as reduction in cell viability incubated for 72 hrs by CCK-8 assay; assay type: functional, cell-based
TMD8 [2] = test: Cytotoxicity against human TMD8 cells harboring MYD88 L265P mutant assessed as reduction in cell viability incubated for 72 hrs by CCK-8 assay; assay type: functional, cell-based; conditions: TMD8, 72 h
HT = test: Cytotoxicity against human HT cells harboring MYD88 assessed as reduction in cell viability incubated for 72 hrs by CCK-8 assay; assay type: functional, cell-based
[3] = biological target: T2, Interleukin-1 receptor-associated kinase 4 (Homo sapiens) (UniProt Q9NWZ3); test: Inhibition of IRAK4 in human TMD8 cells assessed as decrease in IRAK4 Thr345/Ser346 phosphorylation incubated for 2 hrs by Western blot analysis; assay type: cell-based; conditions: dose 0.3-10 µM
T2 sequence (whole entry): T1 sequence (Q9NWZ3 whole entry)
Method in brief: (§1)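 OCI-LY10 or TMD8 cells, about 2×10^6 per well, treated with compound or DMSO for 2 h. Cells washed twice with PBS, lysed, then Western blotted for p-IRAK4 (Thr-345/Ser-346), p-IKKβ and p-p65. Bands quantified densitometrically; significance thresholds p<0.05, 0.01, 0.001.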

[4] = biological target: Mast/stem cell growth factor receptor Kit (Homo sapiens) (UniProt P10721); test: Inhibition of c-Kit (unknown origin) at 0.1 uM incubated for 1 hr by ELISA relative to control
Method in brief: (§2)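 Part of a 20-kinase panel tested at 0.1 μM compound. Kinase inhibition measured by ELISA following previously described protocols.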

[5] = biological target: T2, Interleukin-1 receptor-associated kinase 4 (Homo sapiens); test: Inhibition of IRAK4 in human TMD8 cells assessed as decrease in IKKbeta phosphorylation at 0.3 to 10 uM incubated for 2 hrs by Western blot analysis; assay type: cell-based; conditions: dose 0.3-10 µM; method in brief: as §1
[6] = biological target: T2, Interleukin-1 receptor-associated kinase 4 (Homo sapiens); test: Inhibition of IRAK4 in human OCI-LY10 cells assessed as decrease in IKKbeta phosphorylation at 0.3 to 10 uM incubated for 2 hrs by Western blot analysis; assay type: cell-based; conditions: OCILY10, dose 0.3-10 µM; method in brief: as §1
[7] = biological target: T2, Interleukin-1 receptor-associated kinase 4 (Homo sapiens); test: Inhibition of IRAK4 in human OCI-LY10 cells assessed as decrease in NF-kappaB phosphorylation at 0.3 to 10 uM incubated for 2 hrs by Western blot analysis; assay type: cell-based; conditions: OCILY10, dose 0.3-10 µM; method in brief: as §1
[8] = biological target: Receptor-type tyrosine-protein kinase FLT3 (Homo sapiens) (UniProt P36888); test: Inhibition of FLT3 (unknown origin) at 0.1 uM incubated for 1 hr by ELISA relative to control; method in brief: as §2
[9] = biological target: T2, Interleukin-1 receptor-associated kinase 4 (Homo sapiens); test: Inhibition of IRAK4 in human TMD8 cells assessed as decrease in NF-kappaB phosphorylation at 0.3 to 10 uM incubated for 2 hrs by Western blot analysis; assay type: cell-based; conditions: dose 0.3-10 µM; method in brief: as §1
TMD8 [10] = test: Cytotoxicity against human TMD8 cells harboring MYD88 L265P mutant assessed as combination index at 0.3 uM in presence of ibrutinib incubated for 72 hrs by CCK-8 assay; assay type: functional
Method in brief: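 TMD8 cells (RPMI1640, 10% FBS, penicillin–streptomycin, 0.05 mM 2-mercaptoethanol, 37 °C, 5% CO2), seeded at 10000-12000 cells/well, exposed to ibrutinib plus IRAK4 inhibitor at varied concentrations for 72 h. Viability read by CCK-8; combination index computed with CalcuSyn, CI below 1 taken as synergy.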

[11] = biological target: T2, Interleukin-1 receptor-associated kinase 4 (Homo sapiens); test: Inhibition of IRAK4 in human OCILY10 cells assessed as decrease in IRAK4 Thr345/Ser346 phosphorylation incubated for 2 hrs by Western blot analysis; assay type: cell-based; conditions: dose 0.3-10 µM; method in brief: as §1
[12] = test system: Receptor-type tyrosine-protein kinase FLT3 (Homo sapiens), P36888 [UNDEFINED MUTATION]; test: Inhibition of FLT3-ITD mutant (unknown origin) at 0.1 uM incubated for 1 hr by ELISA relative to control; method in brief: as §2
Sequence of Receptor-type tyrosine-protein kinase FLT3 (Homo sapiens), P36888 [UNDEFINED MUTATION] (P36888 whole entry, looked up, change not shown): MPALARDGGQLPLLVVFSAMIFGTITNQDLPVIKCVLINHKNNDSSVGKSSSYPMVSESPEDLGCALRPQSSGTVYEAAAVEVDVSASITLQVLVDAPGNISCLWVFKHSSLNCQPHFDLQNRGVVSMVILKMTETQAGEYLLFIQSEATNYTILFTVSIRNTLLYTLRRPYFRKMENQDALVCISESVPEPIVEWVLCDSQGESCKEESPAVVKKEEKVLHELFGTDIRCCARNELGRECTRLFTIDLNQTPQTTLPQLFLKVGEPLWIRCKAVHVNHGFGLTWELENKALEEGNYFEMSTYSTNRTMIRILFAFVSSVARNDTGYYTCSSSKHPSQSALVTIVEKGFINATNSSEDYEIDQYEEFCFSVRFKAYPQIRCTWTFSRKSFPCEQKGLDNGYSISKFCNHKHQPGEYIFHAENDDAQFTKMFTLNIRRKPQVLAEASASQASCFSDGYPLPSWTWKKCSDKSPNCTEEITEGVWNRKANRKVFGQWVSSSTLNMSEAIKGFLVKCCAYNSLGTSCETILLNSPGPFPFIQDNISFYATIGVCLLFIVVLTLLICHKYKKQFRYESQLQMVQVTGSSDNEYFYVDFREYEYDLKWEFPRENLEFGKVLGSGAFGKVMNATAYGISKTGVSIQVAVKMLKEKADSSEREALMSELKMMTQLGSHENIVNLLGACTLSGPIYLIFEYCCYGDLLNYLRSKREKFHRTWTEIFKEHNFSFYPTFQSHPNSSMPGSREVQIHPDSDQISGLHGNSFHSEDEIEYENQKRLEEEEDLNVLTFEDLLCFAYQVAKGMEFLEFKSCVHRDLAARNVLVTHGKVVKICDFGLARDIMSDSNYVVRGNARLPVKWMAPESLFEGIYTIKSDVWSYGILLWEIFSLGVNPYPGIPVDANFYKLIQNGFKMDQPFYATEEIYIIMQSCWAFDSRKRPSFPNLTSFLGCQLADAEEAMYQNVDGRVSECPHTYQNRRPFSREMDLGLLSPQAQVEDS

Sequence of Receptor-type tyrosine-protein kinase FLT3 (Homo sapiens) (P36888 whole entry): as the sequence (P36888 whole entry, looked up, change not shown) above
Sequence of Mast/stem cell growth factor receptor Kit (Homo sapiens) (P10721 whole entry): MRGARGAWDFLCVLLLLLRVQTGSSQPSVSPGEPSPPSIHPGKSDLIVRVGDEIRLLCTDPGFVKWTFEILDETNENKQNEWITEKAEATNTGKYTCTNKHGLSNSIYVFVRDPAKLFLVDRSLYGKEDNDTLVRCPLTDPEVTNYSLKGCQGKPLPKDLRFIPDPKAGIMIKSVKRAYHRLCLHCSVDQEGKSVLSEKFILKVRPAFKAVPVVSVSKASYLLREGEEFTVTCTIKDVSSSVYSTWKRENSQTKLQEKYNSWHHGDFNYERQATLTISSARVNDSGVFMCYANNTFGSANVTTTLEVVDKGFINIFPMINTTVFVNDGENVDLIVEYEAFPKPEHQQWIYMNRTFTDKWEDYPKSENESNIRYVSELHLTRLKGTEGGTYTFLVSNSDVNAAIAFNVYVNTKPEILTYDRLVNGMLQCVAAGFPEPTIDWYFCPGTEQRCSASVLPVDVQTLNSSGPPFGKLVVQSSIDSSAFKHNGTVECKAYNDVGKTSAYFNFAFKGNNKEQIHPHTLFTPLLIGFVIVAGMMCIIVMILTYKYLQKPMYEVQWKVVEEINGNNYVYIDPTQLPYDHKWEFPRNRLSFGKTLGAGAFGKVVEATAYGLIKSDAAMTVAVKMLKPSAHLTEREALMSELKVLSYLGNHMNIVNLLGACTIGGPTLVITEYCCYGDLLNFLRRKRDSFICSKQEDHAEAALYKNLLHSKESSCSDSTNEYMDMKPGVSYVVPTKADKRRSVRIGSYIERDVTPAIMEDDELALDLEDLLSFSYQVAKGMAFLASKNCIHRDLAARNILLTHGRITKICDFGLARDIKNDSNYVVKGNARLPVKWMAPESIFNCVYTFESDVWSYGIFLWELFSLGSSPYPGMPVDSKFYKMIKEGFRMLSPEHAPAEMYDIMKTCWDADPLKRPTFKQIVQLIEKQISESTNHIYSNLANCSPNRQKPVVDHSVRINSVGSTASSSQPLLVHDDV

Compound: Cn1cc(NC(=O)c2ncn3ccc(N4CCC[C@@H](N)C4)nc23)c(C(F)F)n1
- IC50 [1]: > 1 µM
- IC50 (OCI-Ly10): > 50 µM
- IC50 (Ramos): > 50 µM
- IC50 (TMD8 [2]): > 50 µM
- IC50 (HT): > 50 µM

Compound: Cn1cc(NC(=O)c2cnc3ccc(N[C@H]4CCCNC4)nn23)c(C(F)F)n1
- IC50 [1]: 0.0362 µM
- IC50 (OCI-Ly10): 22.3 µM
- IC50 (Ramos): > 50 µM
- IC50 (TMD8 [2]): 22.3 µM
- IC50 (HT): > 50 µM

Compound: Cn1cc(NC(=O)c2cnc3ccc(NCCN)nn23)c(C(F)F)n1
- IC50 [1]: 0.0175 µM
- IC50 (OCI-Ly10): 8.8 µM
- IC50 (Ramos): > 50 µM
- IC50 (TMD8 [2]): 17.7 µM
- IC50 (HT): > 50 µM

Compound: Cc1nc2ccc(N[C@@H]3CCCNC3)nn2c1C(=O)Nc1cn(C)nc1C(F)F
- IC50 [1]: > 1 µM

Compound: Cn1cc(NC(=O)c2cnc3ccc(N[C@@H]4CCNC4)nn23)c(C(F)F)n1
- IC50 [1]: 0.0077 µM
- IC50 (OCI-Ly10): 3.6 µM
- IC50 (Ramos): 45 µM
- IC50 (TMD8 [2]): 8.3 µM
- IC50 (HT): > 50 µM

Compound: Cn1cc(NC(=O)c2cnc3ccc(N[C@@H]4CCCNC4)nn23)c(C(N)=O)n1
- IC50 [1]: 0.0125 µM

Compound: Cn1cc(NC(=O)c2cnc3ccc(N[C@@H]4CCCNC4)nn23)c(C(F)(F)F)n1
- IC50 [1]: 0.0235 µM
- IC50 (OCI-Ly10): 2.8 µM
- IC50 (Ramos): > 50 µM
- IC50 (TMD8 [2]): 5.9 µM
- IC50 (HT): > 50 µM

Compound: O=C(Nc1cn(C2CCNCC2)nc1C(F)(F)F)c1cnc2ccc(N[C@@H]3CCCNC3)nn12
- IC50 [1]: 0.0522 µM

Compound: CCn1cc(NC(=O)c2cnc3ccc(N[C@@H]4CCCNC4)nn23)c(C(F)(F)F)n1
- IC50 [1]: 0.0323 µM
- IC50 (OCI-Ly10): 3.6 µM
- IC50 (Ramos): > 50 µM
- IC50 (TMD8 [2]): 6.1 µM
- IC50 (HT): > 50 µM

Compound: Cn1cc(NC(=O)c2cnc3ccc(N[C@@H]4CCCNC4)nn23)c(C#N)n1
- IC50 [1]: 0.0408 µM
- IC50 (OCI-Ly10): 5.8 µM
- IC50 (Ramos): 28.8 µM
- IC50 (TMD8 [2]): 14.8 µM
- IC50 (HT): > 50 µM

Compound: Cn1cc(NC(=O)c2cnc3ccc(N4CCC[C@@H](N)C4)nn23)c(C(F)F)n1
- IC50 [1]: 0.0087 µM
- IC50 (OCI-Ly10): 10.7 µM
- IC50 (Ramos): 44.3 µM
- IC50 (TMD8 [2]): 17.8 µM
- IC50 (HT): 41.7 µM

Compound: CC(C)n1cc(NC(=O)c2cnc3ccc(N[C@@H]4CCCNC4)nn23)c(C(F)(F)F)n1
- IC50 [1]: 0.077 µM

Compound: Cc1nn2ccc(N[C@@H]3CCCNC3)nc2c1C(=O)Nc1cn(C)nc1C(F)F
- IC50 [1]: > 1 µM

Compound: Cn1cc(NC(=O)c2cnc3ccc(N4CCC(N)CC4)nn23)c(C(F)F)n1
- IC50 [1]: 0.0803 µM

Compound: Cn1cc(NC(=O)c2cnc3ccc(N[C@@H]4CCCNC4)nn23)c(C(F)F)n1
- inhibition [3]: Dose-dependent effect
- inhibition [4]: > 50%
- IC50 [1]: 0.0013 µM
- inhibition [5]: Active
- inhibition [6]: Active
- inhibition [7]: Active
- inhibition [8]: > 50%
- inhibition [9]: Active
- CI (TMD8 [10]): 0.13
- inhibition [11]: Dose-dependent effect
- inhibition [12]: > 50%
- IC50 (OCI-Ly10): 0.7 µM
- IC50 (Ramos): 11.4 µM
- IC50 (TMD8 [2]): 1.2 µM
- IC50 (HT): 40.1 µM

Compound: CN(c1ccc2ncc(C(=O)Nc3cn(C)nc3C(F)F)n2n1)[C@@H]1CCCNC1
- IC50 [1]: > 1 µM

Compound: Cn1cc(NC(=O)c2cnc3ccc(N[C@@H]4CCCCNC4)nn23)c(C(F)F)n1
- IC50 [1]: 0.009 µM
- IC50 (OCI-Ly10): 0.8 µM
- IC50 (Ramos): 7.2 µM
- IC50 (TMD8 [2]): 1.2 µM
- IC50 (HT): 35.9 µM

Compound: Cn1cc(NC(=O)c2cnc3ccc(N4CCNCC4)nn23)c(C(F)F)n1
- IC50 [1]: 0.0655 µM

Compound: O=C(Nc1cn(C2CCOCC2)nc1C(F)(F)F)c1cnc2ccc(N[C@@H]3CCCNC3)nn12
- IC50 [1]: 0.0497 µM
- IC50 (OCI-Ly10): 10.5 µM
- IC50 (Ramos): > 50 µM
- IC50 (TMD8 [2]): 11.1 µM
- IC50 (HT): > 50 µM

Compound: Cc1nn(C)cc1NC(=O)c1cnc2ccc(N[C@@H]3CCCNC3)nn12
- IC50 [1]: > 1 µM

Compound: Cn1cc(NC(=O)c2cnc3ccc(N4CC[C@@H](N)C4)nn23)c(C(F)F)n1
- IC50 [1]: > 1 µM

Compound: Cn1cc(NC(=O)c2cnn3ccc(N4CCC[C@@H](N)C4)nc23)c(C(F)F)n1
- IC50 [1]: 0.0093 µM
- IC50 (OCI-Ly10): 5.5 µM
- IC50 (Ramos): 19 µM
- IC50 (TMD8 [2]): 7.3 µM
- IC50 (HT): 29.2 µM

Reference: ChEMBL document CHEMBL4765255, “Design and synthesis of Imidazo[1,2-b]pyridazine IRAK4 inhibitors for the treatment of mutant MYD88 L265P diffuse large B-cell lymphoma” (Eur J Med Chem, 2020)
